In ChEMBL document CHEMBL1123406, “Synthesis and evaluation of 2,3-dihydrobenzofuran analogues of the hallucinogen 1-(2,5-dimethoxy-4-methylphenyl)-2-aminopropane: drug discrimination studies in rats” (1986):
Active and inactive are the calls of the source. The rule behind the calls is not given here.

Tests used:
Rattus norvegicus [1] = experiment: Number of rats responding on LSD lever/number of rats treated at dose 4.0 mg/kg; 8/8; assay type: functional, organism-based; parameters: dose 4 mg/kg
Method in brief: (§1)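 Male Sprague–Dawley rats (200-240 g, housed singly) trained in a two-lever operant task to discriminate ip saline from LSD tartrate 0.08 mg/kg. Reinforcement was 45 mg food pellets on an FR50 schedule, with 15-min daily training sessions. Test drugs were given 30 min before testing. A test ended at 50 responses on either lever or at 5 min; rats not completing 50 presses were scored disrupted and excluded.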

Rattus norvegicus [2] = experiment: Percentage responding on LSD lever at dose 2.0 mg/kg; assay type: functional; method in brief: as §1
Rattus norvegicus [3] = experiment: Percentage responding on LSD lever at dose 3.0 mg/kg; assay type: functional; method in brief: as §1
Rattus norvegicus [4] = experiment: Number of rats responding on LSD lever/number of rats treated at dose 3.0 mg/kg; 8/10; assay type: functional, organism-based; parameters: dose 3 mg/kg; method in brief: as §1
Rattus norvegicus [5] = experiment: Percentage responding on LSD lever at dose 1.0 mg/kg; assay type: functional; method in brief: as §1
Rattus norvegicus [6] = experiment: Percentage responding on LSD lever at dose 4.0 mg/kg; assay type: functional; method in brief: as §1
Rattus norvegicus [7] = experiment: Percentage responding on LSD lever at dose 0.5 mg/kg; assay type: functional; method in brief: as §1
Rattus norvegicus [8] = experiment: Number of rats responding on LSD lever/number of rats treated at dose 0.5 mg/kg; 1/8; assay type: functional, organism-based; parameters: dose 0.5 mg/kg; method in brief: as §1
Rattus norvegicus [9] = experiment: Number of rats responding on LSD lever/number of rats treated at dose 1.0 mg/kg; 4/8; assay type: functional, organism-based; parameters: dose 1 mg/kg; method in brief: as §1
Rattus norvegicus [10] = experiment: Number of rats responding on LSD lever/number of rats treated at dose 2.0 mg/kg; 6/8; assay type: functional, organism-based; parameters: dose 2 mg/kg; method in brief: as §1
Rattus norvegicus [11] = species: Rattus norvegicus; experiment: Compound was evaluated for the drug discrimination assay and the ED50 (potency) was determined; assay type: functional; method in brief: as §1
Rattus norvegicus [12] = experiment: Percentage responding on LSD lever at dose 8.0 mg/kg; assay type: functional; method in brief: as §1
Rattus norvegicus [13] = experiment: Percentage responding on LSD lever at dose 16.0 mg/kg; assay type: functional; method in brief: as §1
Rattus norvegicus [14] = experiment: Number of rats responding on LSD lever/number of rats treated at dose 4.0 mg/kg; 5/8; assay type: functional, organism-based; parameters: dose 4 mg/kg; method in brief: as §1
Rattus norvegicus [15] = experiment: Percentage responding on LSD lever at dose 0.25 mg/kg; assay type: functional; method in brief: as §1
Rattus norvegicus [16] = experiment: Number of rats responding on LSD lever/number of rats treated at dose 1.0 mg/kg; 1/8; assay type: functional, organism-based; parameters: dose 1 mg/kg; method in brief: as §1
Rattus norvegicus [17] = experiment: Number of rats responding on LSD lever/number of rats treated at dose 0.25 mg/kg; 1/8; assay type: functional, organism-based; parameters: dose 0.25 mg/kg; method in brief: as §1
Rattus norvegicus [18] = experiment: Number of rats responding on LSD lever/number of rats treated at dose 10.0 mg/kg; 10/12; assay type: functional, organism-based; parameters: dose 10 mg/kg; method in brief: as §1
Rattus norvegicus [19] = experiment: Percentage responding on LSD lever at dose 10.0 mg/kg; assay type: functional; method in brief: as §1
Rattus norvegicus [20] = experiment: Number of rats responding on LSD lever/number of rats treated at dose 8.0 mg/kg; 6/8; assay type: functional, organism-based; parameters: dose 8 mg/kg; method in brief: as §1

SMILES	Activity (Rattus norvegicus [1])	Responding (Rattus norvegicus [2])	Responding (Rattus norvegicus [3])	Activity (Rattus norvegicus [4])	Responding (Rattus norvegicus [5])	Responding (Rattus norvegicus [6])	Responding (Rattus norvegicus [7])	Activity (Rattus norvegicus [8])	Activity (Rattus norvegicus [9])	Activity (Rattus norvegicus [10])	ED50 (Rattus norvegicus [11])	Responding (Rattus norvegicus [12])	Responding (Rattus norvegicus [13])	Activity (Rattus norvegicus [14])	Responding (Rattus norvegicus [15])	Activity (Rattus norvegicus [16])	Activity (Rattus norvegicus [17])	Activity (Rattus norvegicus [18])	Responding (Rattus norvegicus [19])	Activity (Rattus norvegicus [20])
COc1cc2c(cc1CC(C)N)OCO2 (stereo not drawn)	Active	75%	80%	Active	50%	100%	13%	inactive	Weak activity	Weak activity	1.71 mg/kg									
COc1cc2c(cc1CC(C)N)OC(C)C2 (stereo not drawn)		0%				38%	0%				5.5 mg/kg	63%	88%							
COc1cc2c(cc1CC(C)N)OCC2 (stereo not drawn)					13%	63%					2.12 mg/kg	75%		Weak activity	13%	inactive	inactive	Active	83%	Weak activity
